Calls of active or inactive are those of the source. The calls are words filed in the database; no cut-off is given here.
Columns and labels:
Enterococcus faecium [1] = assay: Bactericidal activity against Enterococcus faecium isolate 6 with AMP-AMC-CLI-CRO-CTX-CIP-ERY-GEN-KAN-LVX-SXT-VAN resistance phenotype assessed as concentration required for >= 3 log10 CFU/ml reduction in viable bacteria in sodium phosphate buffer at pH 7.4 after 1.5 hrs by liquid microdilution assay; assay type: functional
Method in brief: (§1)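 Clinical multidrug-resistant isolates grown to mid-log in tryptone soy broth and stored frozen. Exponential cells resuspended in 10 mM sodium phosphate buffer, pH 7.4, at 1 × 10^7 CFU/ml; 10 μl incubated with graded peptide concentrations in 100 μl at 37°C for 1.5 h. Plated on tryptone soy agar, CFU read after 24 h at 37°C. Peptide stocks in 20% ethanol.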

Enterococcus faecium [2] = assay: Antimicrobial activity against Enterococcus faecium isolate 3 with AMP-CIP-CTX-ERY-GEN-LVX-SXT-TEC-VAN resistance phenotype at twofold the bactericidal concentration within 30 mins; assay type: functional, organism-based
Method in brief: (§2)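 Time-kill in 10 mM sodium phosphate buffer, pH 7.4: 1 × 10^7 CFU/ml mid-log clinical isolate (10 μl) exposed at 37°C to peptide at the 1.5-h bactericidal concentration or twofold that, in 100 μl. Samples taken from 2 min onward, plated on tryptone soy agar, CFU counted after 24 h at 37°C. Killing taken as ≥3 log10 CFU/ml drop.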

Pseudomonas aeruginosa [3] = assay: Bactericidal activity against Pseudomonas aeruginosa isolate 1 with AMP-CFZ-CIP-CTX-CXM-GEN-LVX-SXT-TET resistance phenotype assessed as concentration required for >= 3 log10 CFU/ml reduction in viable bacteria in 20% heat-inactivated human serum after 1.5 hrs by liquid microdilution assay; assay type: functional
Method in brief: (§3)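 The buffer microdilution kill assay (1 × 10^7 CFU/ml mid-log cells, 10 μl in 100 μl, 37°C, 1.5 h, CFU on tryptone soy agar after 24 h) with serum added to 20% or 40% final. Serum was pooled from five healthy donors, clotted at room temperature, spun at 300 × g and heat-inactivated at 56°C for 30 min.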

Staphylococcus aureus [4] = assay: Bactericidal activity against Staphylococcus aureus isolate 3 with AMC-AMP-CIP-ERY-GEN-LVX-OXA resistance phenotype assessed as concentration required for >= 3 log10 CFU/ml reduction in viable bacteria in sodium phosphate buffer at pH 7.4 after 1.5 hrs by liquid microdilution assay; assay type: functional; method in brief: as §1
Pseudomonas aeruginosa [5] = assay: Bactericidal activity against Pseudomonas aeruginosa isolate 1 with AMP-CFZ-CIP-CTX-CXM-GEN-LVX-SXT-TET resistance phenotype assessed as concentration required for >= 3 log10 CFU/ml reduction in viable bacteria in 40% heat-inactivated human serum after 1.5 hrs by liquid microdilution assay; assay type: functional; method in brief: as §3
[6] = test system: Stenotrophomonas maltophilia; assay: Bactericidal activity against Stenotrophomonas maltophilia isolate 4 with AMK-CAZ-CIP-FEP-IPM-SAM-TZP resistance phenotype assessed as concentration required for >= 3 log10 CFU/ml reduction in viable bacteria in sodium phosphate buffer at pH 7.4 after 1.5 hrs by liquid microdilution assay; assay type: functional; method in brief: as §1
Acinetobacter baumannii [7] = assay: Antimicrobial activity against Acinetobacter baumannii isolate 3 with AMP-AMC-CFZ-CIP-IPM-SXT-TET-TOB resistance phenotype assessed as time to kill at bactericidal concentration; assay type: functional; method in brief: as §2
Enterococcus faecium [8] = assay: Bactericidal activity against Enterococcus faecium isolate 3 with AMP-CIP-CTX-ERY-GEN-LVX-SXT-TEC-VAN resistance phenotype assessed as concentration required for >= 3 log10 CFU/ml reduction in viable bacteria in sodium phosphate buffer at pH 7.4 after 1.5 hrs by liquid microdilution assay; assay type: functional; method in brief: as §1
[9] = test system: Stenotrophomonas maltophilia; assay: Bactericidal activity against Stenotrophomonas maltophilia isolate 2 with AMK-CIP-CTX-IPM-MEM-SAM-TZP resistance phenotype assessed as concentration required for >= 3 log10 CFU/ml reduction in viable bacteria in sodium phosphate buffer at pH 7.4 after 1.5 hrs by liquid microdilution assay; assay type: functional; method in brief: as §1
Staphylococcus aureus [10] = assay: Bactericidal activity against Staphylococcus aureus isolate 2 with AMC-AMP-CIP-ERY-GEN-LVX-OXA-RIF-TET resistance phenotype assessed as concentration required for >= 3 log10 CFU/ml reduction in viable bacteria in sodium phosphate buffer at pH 7.4 after 1.5 hrs by liquid microdilution assay; assay type: functional; method in brief: as §1
[11] = test system: Stenotrophomonas maltophilia; assay: Antimicrobial activity against Stenotrophomonas maltophilia isolate 2 with AMK-CIP-CTX-IPM-MEM-SAM-TZP resistance phenotype assessed as assessed as time to kill at twofold bactericidal concentration; assay type: functional; method in brief: as §2
Staphylococcus aureus [12] = assay: Antimicrobial activity against Staphylococcus aureus isolate 1 with AMC-AMP-CIP-ERY-GEN-OXA-RIF resistance phenotype at bactericidal concentration within 30 mins; assay type: functional, organism-based; method in brief: as §2
Staphylococcus aureus [13] = assay: Bactericidal activity against Staphylococcus aureus isolate 1 with AMC-AMP-CIP-ERY-GEN-OXA-RIF resistance phenotype assessed as concentration required for >= 3 log10 CFU/ml reduction in viable bacteria in 20% heat-inactivated human serum after 1.5 hrs by liquid microdilution assay; assay type: functional; method in brief: as §3
Pseudomonas aeruginosa [14] = assay: Antimicrobial activity against Pseudomonas aeruginosa isolate 1 with AMP-CFZ-CIP-CTX-CXM-GEN-LVX-SXT-TET resistance phenotype at bactericidal concentration after 30 mins by time kill assay; assay type: functional, organism-based; method in brief: as §2
Staphylococcus aureus [15] = assay: Bactericidal activity against Staphylococcus aureus isolate 1 with AMC-AMP-CIP-ERY-GEN-OXA-RIF resistance phenotype assessed as concentration required for >= 3 log10 CFU/ml reduction in viable bacteria in sodium phosphate buffer at pH 7.4 after 1.5 hrs by liquid microdilution assay; assay type: functional; method in brief: as §1
Enterococcus faecium [16] = assay: Antimicrobial activity against Enterococcus faecium isolate 3 with AMP-CIP-CTX-ERY-GEN-LVX-SXT-TEC-VAN resistance phenotype assessed as time to kill at twofold the bactericidal concentration; assay type: functional, organism-based; method in brief: as §2
Enterococcus faecium [17] = assay: Antimicrobial activity against Enterococcus faecium isolate 3 with AMP-CIP-CTX-ERY-GEN-LVX-SXT-TEC-VAN resistance phenotype at bactericidal concentration within 30 mins; assay type: functional, organism-based; method in brief: as §2
Acinetobacter baumannii [18] = assay: Bactericidal activity against Acinetobacter baumannii isolate 3 with AMP-AMC-CFZ-CIP-IPM-SXT-TET-TOB resistance phenotype assessed as concentration required for >= 3 log10 CFU/ml reduction in viable bacteria in 40% heat-inactivated human serum after 1.5 hrs by liquid microdilution assay; assay type: functional; method in brief: as §3
Enterococcus faecium [19] = assay: Bactericidal activity against Enterococcus faecium isolate 5 with AMP-AMC-CIP-CLI-ERY-GEN-KAN-LVX-SXT-TEC-VAN resistance phenotype assessed as concentration required for >= 3 log10 CFU/ml reduction in viable bacteria in sodium phosphate buffer at pH 7.4 after 1.5 hrs by liquid microdilution assay; assay type: functional; method in brief: as §1
Acinetobacter baumannii [20] = assay: Bactericidal activity against Acinetobacter baumannii isolate 1 with AMP-AMC-CFZ-CIP-IPM-LVX-PIP-SXT-TET resistance phenotype assessed as concentration required for >= 3 log10 CFU/ml reduction in viable bacteria in sodium phosphate buffer at pH 7.4 after 1.5 hrs by liquid microdilution assay; assay type: functional; method in brief: as §1
[21] = test system: Stenotrophomonas maltophilia; assay: Bactericidal activity against Stenotrophomonas maltophilia isolate 2 with AMK-CIP-CTX-IPM-MEM-SAM-TZP resistance phenotype assessed as concentration required for >= 3 log10 CFU/ml reduction in viable bacteria in 40% heat-inactivated human serum after 1.5 hrs by liquid microdilution assay; assay type: functional; method in brief: as §3
Acinetobacter baumannii [22] = assay: Bactericidal activity against Acinetobacter baumannii isolate 2 with AMP-CFZ-CIP-LVX-PIP-SXT resistance phenotype assessed as concentration required for >= 3 log10 CFU/ml reduction in viable bacteria in sodium phosphate buffer at pH 7.4 after 1.5 hrs by liquid microdilution assay; assay type: functional; method in brief: as §1

Substance: H-GIFSKLAGKKLKNLLISG-NH2
- Activity (Enterococcus faecium [1]): 2 µM
- Activity (Enterococcus faecium [2]): inactive
- Activity (Pseudomonas aeruginosa [3]): 4 µM
- Activity (Staphylococcus aureus [4]): 8 µM
- Activity (Pseudomonas aeruginosa [5]): 128 µM
- Activity [6]: 0.5 µM
- Time (Acinetobacter baumannii [7]): 2 min
- Activity (Enterococcus faecium [8]): 2 µM
- Activity [9]: 0.5 µM
- Activity (Staphylococcus aureus [10]): 16 µM
- Time [11]: 2 min
- Activity (Staphylococcus aureus [12]): inactive
- Activity (Staphylococcus aureus [13]): 64 µM
- Activity (Pseudomonas aeruginosa [14]): inactive
- Activity (Staphylococcus aureus [15]): 32 µM
- Activity (Enterococcus faecium [16]): inactive
- Activity (Enterococcus faecium [17]): inactive
- Activity (Acinetobacter baumannii [18]): 32 µM
- Activity (Enterococcus faecium [19]): 2 µM
- Activity (Acinetobacter baumannii [20]): 0.5 µM
- Activity [21]: 16 µM
- Activity (Acinetobacter baumannii [22]): 0.5 µM
